Jurkat NFkB inh: inhibitors of the PMA/ionomycin-induced NF-kB reporter in Jurkat cells | PMA/ionomycin-induced NF-kB luciferase reporter, luminescence | inhibition, % at 4 µM | 0.53% of 330,000 active | AID 435003; in the data active means inhibition above about 50%
NR2E3 ag-1: activates human NR2E3 receptor; 0.35% of 360,000 active; CHO-S Gal4-NCOR/VP16-NR2E3 two-hybrid, luciferase; AID 602229; inhibition of corepressor binding, % at 3.98 µM; Q9Y5X4;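 active means inhibition above the mean of all tested compounds plus 3 SD, cut at about 70% in these data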;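 further: 0% = DMSO with NR2E3 transfected cells and 100% = cells lacking NR2E3 construct; higher means lower luciferase signal from less NR2E3 corepressor binding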
Target sequence (Q9Y5X4 whole entry, looked up, the tested form may be a part): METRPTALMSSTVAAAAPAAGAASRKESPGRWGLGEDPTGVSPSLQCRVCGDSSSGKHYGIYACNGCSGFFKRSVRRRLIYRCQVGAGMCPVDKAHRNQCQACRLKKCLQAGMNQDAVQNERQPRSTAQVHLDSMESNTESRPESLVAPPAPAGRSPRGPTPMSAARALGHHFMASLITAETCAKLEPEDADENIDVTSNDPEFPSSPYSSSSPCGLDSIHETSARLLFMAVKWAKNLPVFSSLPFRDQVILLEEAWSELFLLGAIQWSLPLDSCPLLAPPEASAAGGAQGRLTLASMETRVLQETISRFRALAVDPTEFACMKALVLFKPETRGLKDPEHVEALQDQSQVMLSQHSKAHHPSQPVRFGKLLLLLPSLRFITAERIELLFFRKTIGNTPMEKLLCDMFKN
697 NFkB inh: inhibitors of the PMA/ionomycin-induced NF-kB reporter in 697 B cells. 697 B-cell NF-kB luciferase reporter, 16 h. inhibition, % at 4 µM. 0.33% of 330,000 active. AID 435022; in the data active means inhibition above about 35%
aDG glyco up: alpha-DG glycosylation activation. Pro5-aDG cells, alpha-DG glycosylation AlphaScreen (IIH6); 0% Pro5, 100% B10-LARGE cell signal. activation, % at 10 µM. 0.22% of 360,000 active;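 active means activation of at least 8% versus controls, or a plate z-score of at least 8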;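 further: Pro5 are CHO cells carrying HIG-tagged alpha-DG that lacks glycosylation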
NR2E3 ag-2: activates human photoreceptor nuclear receptor NR2E3. GST-NR2E3/biotin-RetCOR TR-FRET, 1536-well. inhibition of corepressor binding, % at 4.78 µM. 0.12% of 320,000 active. AID 2300;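 active means percent inhibition above the cutoff of mean plus 3 SD of all tested compounds, set per screening campaign, cut at about 20% in these data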;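 further: 0% = DMSO wells and 100% = biotin wells as full block of FRET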
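System: GST-tagged NR2E3 plus biotinylated RetCOR corepressor; Amount: 1.35 nM GST-tagged NR2E3 final; Dosing: single nominal compound dose of 4.8 µM; Schedule: 5 h incubation at 4 °C; Technique: TR-FRET with europium anti-GST and streptavidin-D2, 340 nm excitation; Controls: biotin wells as high control, 0.6% DMSO wells as low control.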
MPTP block: blocks calcium-induced mitochondrial swelling | isolated mouse mitochondria, Ca2+ swelling absorbance, 30 min | inhibition, % at 10 µM | 1.4% of 360,000 active | AID 602449;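 active means inhibition of 50% or more, scaled per plate between neutral and stimulator controls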;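 further: 0% = DMSO wells given calcium and 100% = 1 mM EGTA wells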
MPTP counter: Rhodamine 123 counter-screen of mitochondrial pore hits; inhibition, % at 10 µM; 78% of 5,000 active; AID 624504; isolated mitochondria, membrane potential, Rhodamine 123 fluorescence; shares compounds with MPTP block; in the data active means inhibition above about 22%;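 further: 0% = DMSO vehicle and 100% = positive control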
Numbers without * were called inactive; x = no result given. A selection: hits, their analogues and other compounds. The true share with any hit is near 2.4%.

SMILES	Jurkat NFkB inh	NR2E3 ag-1	697 NFkB inh	aDG glyco up	NR2E3 ag-2	MPTP block	MPTP counter
C/C(=N\OCc1nc2ccccc2c(=O)n1/N=C/c1cc(C)cc([N+](=O)[O-])c1O)c1ccccc1	-11	-7	5	0	-3	-1	x
COc1cc(NC(=S)Nc2ccc(Br)cc2Cl)c(OC)cc1Cl	-16	4	-21	0	-6	90*	89*
CN(C)C(=O)CCc1ccc2c3c([nH]c2c1)[C@]1(C)[C@@H](C(=O)N2CCCCC2)C[C@H](CC(=O)NCc2ccco2)C(=O)N1CC3	x	-27	12	0	x	0	x
CCCNC(=O)C1CC(=O)N(c2ccc(OCc3ccc(Cl)cc3)cc2)C1 (stereo unspecified)	-128	-46	-30	1	2	9	x
O=C(Nc1ccc2c(c1)CN(Cc1ccco1)CC2)C1CCCO1 (stereo unspecified)	5	-11	11	0	3	-1	x
CC(C(=O)Nc1cccc(Br)c1)c1ccc([N+](=O)[O-])cc1 (stereo unspecified)	-5	-19	16	0	4	58*	78*
CCOc1ccc(OCC)c(NC(=O)CSc2nc3ccccc3c(=O)n2C)c1	24	15	-39	2	-1	93*	75*
O=C1c2ccccc2C(=O)N1C1C=CC=CC=C1	x	-33	x	0	x	-1	x
CNC(=O)c1oc(-c2ccc(Cl)cc2)nc1C	16	2	-2	0	4	1	x
O=[N+]([O-])c1ccc(NN=Cc2cc(Br)ccc2O)nc1	x	-60	x	0	x	75*	59*
Cc1noc(C)c1COc1ccc(CC(=O)NCCc2ccccn2)cc1	-13	-21	14	0	0	1	x
O=C(c1ccc(S(=O)(=O)c2cccc(Cl)c2)c([N+](=O)[O-])c1)N1CCN(c2ccccn2)CC1	30	14	-9	6	1	8	x
COc1cccc(NC(=O)CCc2c(C)nc3nc(CNC(=O)c4cccc(F)c4)nn3c2C)c1	-8	-17	10	0	0	0	x
Oc1ccc(-c2n[nH]c(C(F)(F)F)c2-c2ccccc2)c(O)c1	46	76*	-29	3	1	84*	76*
COc1ccccc1N1CCN(CCCn2c(=S)[nH]c3ccccc3c2=O)CC1	7	-32	-8	0	-2	0	x
COC(=O)c1cc(=O)nc(NN=C2c3ccccc3-c3ccccc32)s1	x	3	x	0	x	58*	51*
O=C(CC1SC(=Nc2ccc(OC(F)F)cc2)N(CCC2=CCCCC2)C1=O)Nc1ccccc1F (stereo unspecified)	-8	2	-15	2	-3	96*	72*
O=C(Nc1ccc(C(O)(C(F)(F)F)C(F)(F)F)cc1)c1ccc(Cl)c([N+](=O)[O-])c1	-13	-6	0	0	-2	83*	67*
O=c1oc2ccccc2c(NCc2ccc(Cl)cc2)c1[N+](=O)[O-]	-11	-37	-9	0	5	54*	73*
Cc1ccc(NC(=O)CSc2nn(-c3ccccc3)c(=S)s2)cc1S(=O)(=O)N(C)C	13	-18	-48	3	-4	98*	76*
CC(C)CN(Cc1cc(=O)oc2cc(-c3ccccc3)c(O)cc12)CC(C)C	-9	11	-91	0	-5	93*	85*
O=C(Cc1ccc(Br)cc1)Nc1cccc(-c2cn3c(n2)SCC3)c1	-1	-39	-16	0	4	0	x
COc1ccccc1Oc1ccc(S(=O)(=O)NCc2ccccn2)cc1	20	36	-4	2	1	70*	38*
C[C@@H]1CN([C@@H](C)CO)C(=O)CCCn2cc(nn2)CO[C@H]1CN(C)S(=O)(=O)c1ccccc1C#N	x	-31	x	0	x	-1	x
CCC(=NC(C)c1ccccc1)c1c(O)n(C)c(=O)n(C)c1=O (stereo unspecified)	28	53	-12	3	-5	67*	33*
SMILES	Jurkat NFkB inh	NR2E3 ag-1	697 NFkB inh	aDG glyco up	NR2E3 ag-2	MPTP block	MPTP counter
O=S(=O)(c1ccc(OCc2ccc(Br)cc2)cc1)N1CCOCC1	7	-13	1	0	-1	0	x
COc1ccccc1NC(=O)c1c(Nc2ccccc2C)sc(C(=O)Nc2cccc(Cl)c2)c1N	3	4	4	3	-3	87*	51*
Nc1c2c(nc3sc4c(c13)CCCC4)CCCCCC2	-44	-48	-116	1	-3	86*	103*
O=C1c2cc(Cl)ccc2-c2c(O)cc(Cl)cc21	x	24	x	0	x	99*	78*
S=C(NCCC(c1ccccc1)c1ccccc1)Nc1cccc(Cl)c1	-37	29	0	0	1	98*	87*
COc1ccc(-c2nn(-c3ccccc3)cc2/C=N/N=C(N)N)cc1OC	9	0	8	-1	-1	89*	-31
O=C(CN1C(=O)C(=O)N(Cc2ccccc2)C1=O)c1ccc[nH]1	-31	-16	13	0	1	0	x
O=C(NC1CCC(O)CC1)c1ccc2c(c1)S(=O)(=O)N=C1CCCCCN12 (stereo unspecified)	-7	-35	1	0	3	-3	x
CCOC(=O)c1sc(NC(=O)c2ccc(S(=O)(=O)N3CCCCC3)cc2)nc1-c1ccccc1	9	11	5	0	5	50*	32*
CCOc1ccccc1NC(=O)C(OC(=O)c1ccc(O)cc1)c1ccccc1 (stereo unspecified)	6	-11	18	0	-3	89*	86*
O=C(CSc1nc(-c2ccc(Cl)cc2)cs1)Nc1cccc([N+](=O)[O-])c1	49	-18	9	1	2	84*	80*
COc1ccccc1NC(=S)NNC(=S)Nc1ccc(OC(F)F)cc1	-10	-34	-19	1	1	97*	81*
Cc1cc(C(=O)OC(C(=O)Nc2cccc(C(F)(F)F)c2)c2ccccc2)c(C)o1 (stereo unspecified)	-4	-12	-22	0	0	68*	73*
COc1cccc(NC(=O)Nc2ccc3c(c2)N(C)C(=O)CS3)c1	-4	-52	4	0	1	88*	78*
N#Cc1ccccc1NC(=O)C1SC(=Nc2ccccc2)C(C(=O)Nc2ccc(Cl)cc2)=C1N (stereo unspecified)	2	2	-14	0	1	62*	65*
O=C(Nc1cc(Cl)cc(Cl)c1)Nc1cnccn1	3	0	-14	0	3	62*	101*
CC(=O)c1ccc(Nc2nc(=O)c3cccnc3s2)cc1	-2	-87	-38	0	1	-1	x
Cc1cc2nc(-c3ccc(F)cc3)c(CC3CCCCC3)n2c(C)c1Br	x	-8	x	0	x	0	x
CCOc1ccc(C2C(C(=O)c3ccco3)=C(O)C(=O)N2CCCn2ccnc2)cc1OC (stereo unspecified)	0	-14	-7	0	1	-1	x
Fc1ccc(CNC(=S)Nc2ccc(Cl)cc2)cc1	-12	-6	4	0	-1	65*	95*

Assay outcomes from PubChem.
